# Results reported in ChEMBL document CHEMBL1133717, “Soft drugs. 12. Design, synthesis, and evaluation of soft bufuralol analogues” (J Med Chem, 2000).
# What was measured:
# Type in all cases: ADME
# [1] = Half-life in rat blood evaluated by enzymatic hydrolysis
# In short: (§1)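 Incubation in fresh heparinized male Sprague-Dawley rat blood (used within 30 min) at 37.0 ± 0.1 °C, compound added in methanol at 1:10. Timed samples were quenched in cold methanol and centrifuged; the supernatant (12 µM final) was analysed by HPLC for ester and acid metabolite.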
# [2] = Half-life was evaluated by chemical hydrolysis
# In short: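 pH 12.0 buffer (0.01 N NaOH, isotonic phosphate 0.5 mM) at 37.0 ± 0.1 °C, with an initial ester concentration of 120 µM. Timed samples were quenched 1:10 in cold methanol (12 µM final) and analysed by HPLC. The pseudo-first-order rate constant came from a linear regression of ln(peak area) versus time, and the half-life was derived from it.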
# Rattus norvegicus = species on record: Rattus norvegicus; assay: Evaluation of apparent pseudo-first-order hydrolytic rate constant(k) by enzymatic hydrolysis in rat blood at 37+/-0.1 degree Centigrade
# In short: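 Freshly drawn heparinized blood from male Sprague-Dawley rats, used within 30 min. Compound in methanol (0.1 mL) was mixed with blood (0.9 mL) at 37.0 ± 0.1 °C. Timed aliquots were mixed with cold methanol, frozen and centrifuged (24 000 rpm, 3 min), giving a final sample concentration of 12 µM. Ester loss was followed by HPLC of the supernatant, and the pseudo-first-order k was obtained from ln(peak area) versus time.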
# [3] = Evaluated for apparent pseudo first-order hydrolytic rate constant(K) in chemical hydrolysis
# [4] = Half-life in rat blood; evaluated by enzymatic hydrolysis; in short: as §1
SMILES,half-life [1] [min],half-life [2] [min],k (Rattus norvegicus) [min⁻¹],k [3] [min⁻¹],half-life [4] [min]
CC(C)(C)NCC(O)c1cc2cccc(CC(=O)OC(C)(C)C)c2o1 (centres undefined),99,75.7,0.007,0.091,
CC(C)OC(=O)Cc1cccc2cc(C(O)CNC(C)(C)C)oc12 (centres undefined),16.6,45.7,0.0417,0.015,
CC(C)(C)NCC(O)c1cc2cccc(CC(=O)OCCC34C[C@H]5C[C@@H](C3)C[C@@H](C4)C5)c2o1 (some centres undefined),< 0.15,150,,0.0016,
CSCOC(=O)Cc1cccc2cc(C(O)CNC(C)(C)C)oc12 (centres undefined),< 0.15,25,,0.027,

# Now from value to compound:
half-life [1] [min],half-life [2] [min],k (Rattus norvegicus) [min⁻¹],k [3] [min⁻¹],half-life [4] [min],SMILES
6.2,15.2,0.111,0.045,,CC(C)(C)NCC(O)c1cc2cccc(CC(=O)OC3CCCCC3)c2o1 (centres undefined)
,8.2,,0.084,< 0.15,CCOC(=O)Cc1cccc2cc(C(O)CNC(C)(C)C)oc12 (centres undefined)
< 0.15,7.2,,0.096,,COC(=O)Cc1cccc2cc(C(O)CNC(C)(C)C)oc12 (centres undefined)
